Assay outcomes deposited in PubChem by several laboratories.
HCT116 bCat-KO: beta-catenin-lacking colon tumor cell growth suppression; viability, % at 10 µM; AID 818; 140,000 compounds, 1.5% hits; HCT116 beta-catenin knockout viability, CellTiter-Glo, 60 h; stronger effect = lower value;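 active = viability at or under a set limit, the compound median less 4 SD, cut at about 6% in these data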;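 also: 0% = Hyamine 1622 control at 20 µM and 100% = untreated cell control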
Autophagy HCS: alters autophagy in cells; AID 463193; calls only at 10 µM (by protocol); MEF GFP-LC3 puncta imaging; test concentration mostly 10 µM; 190,000 compounds, 0.98% hits;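 active = percentage of spot-positive cells more than 3 SD above its plate mean, without a fluorescence outlier flag or 80% toxicity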;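 also: spot-positive cell cutoff set from DMSO-treated cells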
Dynein transport: dynein cargo transport inhibition; 3617.4 mouse cells, GR-EGFP nuclear translocation imaging; test concentration mostly 20 µM; stimulated with dexamethasone, 1 µM; stronger effect = lower value; z-score, hits read low; 220,000 compounds, 0.47% hits;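 active = plate z-score of nuclear minus cytoplasmic receptor signal below a set negative limit, without overly bright fluorescence or cell loss, cut at about -3.5 in these data, passing the limit was not always enough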;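 also: z-score of nuclear minus cytoplasmic ring GR-EGFP intensity difference per well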
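Buffer or medium: tet-free medium with charcoal-stripped serum / Also added: dexamethasone agonist, 1.0 µM final, for 30 min / Timing: induction 48 h, compound 1 h, agonist 30 min / Measured by: high-content fluorescence imaging after fixation / Read-out: nuclear-to-cytoplasmic GR-EGFP distribution per well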
Lmaj promast: Leishmania major promastigote growth inhibition; AID 1063; 200,000 compounds, 9% hits; Leishmania major promastigotes, resazurin fluorescence viability; inhibition, % at 10 µM; in the data active = inhibition above about 50%;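 also: promastigotes grown with compound for 44 hours at 28 °C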
HCT116 PTEN-null: growth suppressors of cells with PTEN tumor suppressor deletion. HCT116 PTEN-null viability, CellTiter-Glo, 60 h; stronger effect = lower value. viability, % at 10 µM. 140,000 compounds, 1.2% hits;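 active = viability at or below a set limit, 4 SD under the median of all tested compounds, cut at about 3.7% in these data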;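 also: PTEN knockout HCT116 line with beta catenin targeted HCT116 as companion control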
The depositor's hits bear a star; i = inactive; x = no result shown; + = active, no number. Compounds with a hit are over-represented: about 9.2% of the library has one in this group of screens.

SMILES | HCT116 bCat-KO | Autophagy HCS | Dynein transport | Lmaj promast | HCT116 PTEN-null
COc1ccc(C(=O)Nc2c3c(nn2-c2cccc(Cl)c2)CS(=O)C3)cc1 (centres undefined) | 90 | i | -0.89 | 98* | 85
CCOC(=O)C1(CCOc2ccccc2)CCN(CCCn2cccn2)CC1 | x | i | -0.4 | 79* | x
CCOC(=O)C(CCCCOc1cccc(CC)c1)C(=O)OCC | 86 | i | 0.29 | 45 | 92
Cc1cc(C)n2nc(/C(C#N)=C/c3ccccn3)c(C#N)c2n1 | x | i | 0.12 | 97* | x
CCc1ccc2c(c1)C1(C(=O)N2)N2CCCC2C(C(=O)c2ccc3ccccc3c2)C12C(=O)Nc1ccccc12 (centres undefined) | 1.3* | i | -0.57 | 79* | 1.1*
CCOC(=O)C1(Cc2cccc(F)c2)CCN(CC2CC2)CC1 | x | i | -1 | 5 | x
COc1ccc(C2c3c(-c4ccccc4O)n[nH]c3C(=O)N2Cc2ccco2)cc1OC (centres undefined) | x | x | 1.9 | x | x
N/C(Cc1cccc2ccccc12)=N\OC(=O)c1cccs1 | 72 | i | 0.3 | 58* | 78
C/C=C/c1ccc(OCCCCN2CCN(CC)CC2)c(OC)c1 | x | i | -0.2 | 86* | x
CC(C)(c1ccccc1)c1ccc(OCCCNCCO)cc1 | 1.8* | i | 3.4 | 100* | 9
CCOc1cc(NC(=O)c2cccs2)c(OCC)cc1NC(=O)CCC(=O)NCCN1CCOCC1 | x | i | -0.75 | -8 | x
C=C(C)C1CC=C(C)/C(=N/NC(=O)c2ccc(NC(=O)c3cccc(C)c3)cc2)C1 (centres undefined) | 60 | i | 0.24 | 100* | 63
Cn1c(=O)c2c(nc(N3CCNCC3)n2Cc2cccc3ccccc23)n(C)c1=O | 83 | + | -0.79 | 2 | 85
O=C(c1ccco1)N1CCN(C(=O)C2CCN(S(=O)(=O)Cc3ccccc3)CC2)CC1 | 91 | i | -0.55 | -3 | 109
COc1ccccc1-c1c(C)[nH]n2c(=O)c(Cc3ccccc3)c(C)nc12 | x | i | -0.0069 | 15 | x
CC(=O)Nc1ccc(NS(=O)(=O)c2ccccc2)cc1 | x | + | -1.5 | 4 | x
Oc1cccc(NC(=S)Nc2ccc(SC(F)F)cc2)c1 | 96 | i | 0.75 | 61* | 91
O=C(O)CNc1nc(-c2ccccc2)nc2c1oc1ccccc12 | x | x | -0.036 | x | x
COc1cccc(/C=C/C(=C2\C(=O)N(c3ccccc3)N=C2C)c2ccc(Br)cc2)c1OC | x | i | -0.47 | 99* | x
Cc1ccc(S(=O)(=O)N2CCOCC2)cc1NC(=O)COC(=O)c1cc(=O)c2ccccc2o1 | 97 | + | 0.25 | -2 | 97
CCOC(=O)CC1=NN(c2ccccc2)C(=O)C1 | x | i | 0.89 | 0 | x
Cc1nc2nc(-c3ccc(Cl)cc3)[nH]n2c(=O)c1Cc1ccccc1 | 99 | i | -0.37 | -8 | 97
CCOc1cc(NC(=S)Nc2ccc(Cl)cc2)c(OCC)cc1NC(C)=O | x | i | -0.42 | -2 | x
O=C(c1nc(SCc2ccc([N+](=O)[O-])cc2)n2ccccc12)C(F)(F)F | x | x | 0.48 | x | x
O=[N+]([O-])c1ccc(/C=N/Nc2nc(N3CCCCC3)nc(N3CCCCC3)n2)o1 | 64 | i | -0.13 | 100* | 67
SMILES | HCT116 bCat-KO | Autophagy HCS | Dynein transport | Lmaj promast | HCT116 PTEN-null
Cc1onc(-c2c(F)cccc2Cl)c1C(=O)N=C(N)N1CC(C)OC(C)C1 (centres undefined) | x | x | 0.076 | x | x
Cc1ccccc1N=C1NC(=O)/C(=C/c2cccn2C)S1 | x | x | 0.00063 | x | x
O=C(Nc1cccc(-c2cn3ccccc3n2)c1)c1cc2ccccc2oc1=O | 2.8* | i | 0.24 | 15 | 1.8*
Cc1cc(C)cc(N(C(=O)c2nsc(Cl)c2Cl)C(C(=O)NC2CCCC2)c2ccc(O)cc2)c1 (centres undefined) | 47 | i | 0.59 | 71* | 42
Cc1ccc2c(Cl)cc(Cl)c(OCC(=O)NC(C)(C)C)c2n1 | x | i | -0.55 | 6 | x
Cc1cc(C)n(-c2c(C)[nH]c3ccccc23)n1 | x | i | -0.39 | -1 | x
O=C(NCc1ccco1)c1n[nH]c(=O)c2ccccc12 | 113 | i | -0.29 | -5 | 87
O=C(CC(=O)NC1CCCCC1)N/N=C/c1ccc(Cl)cc1 | 87 | i | -0.31 | -5 | 101
CCCCOc1ccc(Br)cc1CSC(=N)N | 11 | i | -1.6 | 99* | 12
CCc1ccc(NC(=O)c2c(C(=O)Nc3ccccc3)sc3nc(C)cc(=O)n23)cc1 | x | i | 0.82 | 7 | x
CCOC(=O)C1(CCOC)CCN(C(C)CCc2ccc(OC)cc2)CC1 (centres undefined) | x | i | 0.083 | 91* | x
CC1CN(c2ccccc2)NC1=O (centres undefined) | x | i | -0.1 | -8 | x
Cn1c(NCCCN2CCOCC2)nc2c1c(=O)n(Cc1ccc(Cl)cc1Cl)c(=O)n2C | 57 | i | -0.61 | 90* | 57
COc1ccc(NS(=O)(=O)c2ccc(N3CCCC3)c(NC(=S)Nc3cccc(C)c3C)c2)cc1 | 74 | i | -0.037 | 58* | 69
CCN(CC)c1cc(C)c2cc(NC(=O)c3cccs3)ccc2n1 | x | + | -0.41 | 24 | x
Cc1c(Cl)cccc1NC(=S)N1CCCN(Cc2ccccc2F)C1 | x | i | -0.72 | 82* | x
NC(N)=N/N=C/c1ccccc1 | 91 | i | -0.2 | 26 | 81
Cc1ccc(N2C(S)=C(C#N)C(=O)NC23CCCCC3)cc1 | 68 | i | -0.34 | -1 | 74
COc1ccc(/C=N/OC(=O)Nc2ccc(Cl)cc2)c(OC)c1 | x | x | -0.28 | x | x
OC(CN1C2=NCCCN2c2ccccc21)c1ccc(Cl)cc1 (centres undefined) | 76 | i | -0.77 | 27 | 79
Cc1cc(C(=O)N/N=C/C=C/c2cccc([N+](=O)[O-])c2)n[nH]1 | x | i | -0.85 | 57* | x
CCN1C(=O)C2(C(C(=O)c3cc4ccccc4o3)=C(O)C(=O)N2CCCN(C)C)c2ccccc21 (centres undefined) | x | x | -0.49 | x | x
O=[N+]([O-])c1cc(S(=O)(=O)c2ccc(N3CCCCC3)c([N+](=O)[O-])c2)ccc1N1CCCCC1 | 59 | i | 0.41 | 95* | 65
CN(C)c1ccc(C2CC(c3cccc(NS(C)(=O)=O)c3)=NN2C(=O)c2ccccc2)cc1 (centres undefined) | x | i | 0.2 | 60* | x
O=C(Oc1cccc2cccnc12)c1cccc([N+](=O)[O-])c1 | x | i | -1.2 | 34 | x
O=[N+]([O-])c1ccc(Cl)cc1NCCCN1CCOCC1 | 92 | i | 0.36 | 59* | 92
CC(=O)Nc1nonc1NC(=O)c1ccc(C(C)(C)C)cc1 | 103 | i | -0.23 | -4 | 105
O=C(CN1CCOCC1)N1N=C(c2cccs2)CC1c1cccs1 (centres undefined) | x | i | -0.83 | -6 | x
CC(=O)Nc1ccc(-c2csc(Nc3ccccn3)n2)cc1 | x | x | 0.35 | x | x
COc1ccc(C=O)cc1COc1c(F)c(F)cc(F)c1F | 34 | i | -1 | 99* | 35
